The source of these data is ChEMBL document CHEMBL4007461, “Synthesis, Antiviral Potency, in Vitro ADMET, and X-ray Structure of Potent CD4 Mimics as Entry Inhibitors That Target the Phe43 Cavity of HIV-1 gp120” (J Med Chem, 2017).

≈ marks a conversion by molar mass, not a printed value. Bounds are passed on as bounds.

Data set [1] deals with Human immunodeficiency virus 1. Nature of the data set: Antiviral activity against HIV1 HXB2 pseudovirus infected in human TZM-bl cells assessed as inhibition of viral entry treated 4 hrs post infection measured after 48 hrs by luciferase reporter gene assay. Type of data set: functional.
The test system of data set [2] is Human immunodeficiency virus 1. Kind of data set: Antiviral activity against ENV pseudotyped CCR5-tropic HIV1 subtype C 225925-2, clone 22. In kind it is functional. The note with it: Human immunodeficiency virus 1, subtype C 225925-2, clone 22. A digest of the protocol:
(§1)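 Env-pseudotyped viruses made by co-transfecting HEK293T cells with an Env-deleted pSG3 backbone (8 µg) and an Env-expression plasmid (8 µg). Supernatants were harvested 2 days after transfection, filtered, titered and stored at −80 °C. They were used for single-cycle infection, and IC50 was taken from percent inhibition.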

Data set [3] can be described thus: Metabolic stability in human liver microsomes assessed as compound remaining at 45 mins in presence of NADPH by LC-MS/MS analysis. In kind it is ADME, microsome. The note with it: read-out: Stability. A general note: Liver microsomes are vesicles of endoplasmic reticulum, rich in cytochrome P450 enzymes.
A further data set concerns the target Cytochrome P450 2C9 (Homo sapiens, UniProt P11712). Nature of the data set: Inhibition of CYP2C9 in human liver microsomes using tolbutamide as substrate after 60 mins in presence of NADPH by LC-MS/MS analysis. Type of data set: ADME.
The subject of data set [4] is Human immunodeficiency virus 1. Nature of the data set: Antiviral activity against ENV pseudotyped CCR5-tropic HIV1 p9021_14.B2.4571. Type of data set: functional. As to conditions: Human immunodeficiency virus 1, p9021_14.B2.4571.
Data set [5] can be described thus: Unbound fraction in human plasma at 5 uM by LC-MS/MS based equilibrium dialysis. In kind it is ADME, cell-free. For orientation: In equilibrium dialysis free small molecules cross a membrane that holds back macromolecules.
The next data set has as its target Cytochrome P450 2D6 (Homo sapiens, UniProt P10635). Kind of data set: Inhibition of CYP2D6 in human liver microsomes using dextromethorphan as substrate after 5 mins in presence of NADPH by LC-MS/MS analysis. In kind it is ADME.
Data set [6] addresses Voltage-gated inwardly rectifying potassium channel KCNH2 (Homo sapiens, UniProt Q12809). Kind of data set: Inhibition of human ERG expressed in CHO cells by patch clamp electrophysiology assay. Type of data set: cell-based.
The target in another data set is Cytochrome P450 2C19 (Homo sapiens, UniProt P33261). Kind of data set: Inhibition of CYP2C19 in human liver microsomes using mephenytoin as substrate after 60 mins in presence of NADPH by LC-MS/MS analysis. Type of data set: ADME.
Sequence of Cytochrome P450 2C19 (P33261 whole entry): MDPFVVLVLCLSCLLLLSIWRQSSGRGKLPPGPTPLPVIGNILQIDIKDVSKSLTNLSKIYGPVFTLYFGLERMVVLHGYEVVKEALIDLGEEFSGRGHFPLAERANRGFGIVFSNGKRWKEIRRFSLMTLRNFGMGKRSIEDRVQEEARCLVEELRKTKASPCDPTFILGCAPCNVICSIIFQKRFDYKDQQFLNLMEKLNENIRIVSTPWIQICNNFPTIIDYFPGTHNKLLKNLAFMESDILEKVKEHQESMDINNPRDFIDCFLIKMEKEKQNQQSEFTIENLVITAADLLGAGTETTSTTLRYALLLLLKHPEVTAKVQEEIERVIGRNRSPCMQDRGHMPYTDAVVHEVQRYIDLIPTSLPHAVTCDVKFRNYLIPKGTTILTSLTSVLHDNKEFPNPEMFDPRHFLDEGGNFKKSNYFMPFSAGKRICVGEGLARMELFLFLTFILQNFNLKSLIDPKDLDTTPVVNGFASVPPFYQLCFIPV
For data set [7], the system named is Human immunodeficiency virus 1. Nature of the data set: microbe, parasite or virus in culture. The note with it: Human immunodeficiency virus 1, subtype A QB726.70M.ENV.C4.
The subject of data set [8] is Human immunodeficiency virus 1. Kind of data set: Antiviral activity against ENV pseudotyped CCR5-tropic HIV1 p1054.TC4.1499. In kind it is functional. The note with it: Human immunodeficiency virus 1, p1054.TC4.1499.
Data set [9] concerns Human immunodeficiency virus 1. Nature of the data set: microbe, parasite or virus in culture. The note with it: Human immunodeficiency virus 1, subtype A/G CRF02_AG clone 278.
Data set [10] relates to Human immunodeficiency virus 1. Kind of data set: microbe, parasite or virus in culture. As to conditions: Human immunodeficiency virus 1, subtype C Du422, clone 1.
Data set [11] concerns Human immunodeficiency virus 1. Kind of data set: microbe, parasite or virus in culture. As to conditions: Human immunodeficiency virus 1, subtype A/G CRF02_AG clone 263.
The subject of data set [12] is Human immunodeficiency virus 1. Kind of data set: Antiviral activity against ENV pseudotyped CCR5-tropic HIV1 subtype C 6936-2, clone 21. The note with it: Human immunodeficiency virus 1, subtype C 6936-2, clone 21. In kind it is functional. The procedure, abridged:
as §1

Data set [13] is described as follows: Aqueous solubility of the compound at 1 to 100 uM in PBS at pH 7.4 after 2 hrs by turbidimetric analysis. Type of data set: physicochemical. The procedure, abridged: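 DMSO stocks diluted 1:100 into phosphate-buffered saline pH 7.4, giving 1, 3, 10, 30 and 100 µM final in 1% DMSO. Seven replicate wells per concentration, incubated 2 h at 37 °C, absorbance read at 620 nm. Solubility taken as the concentration giving absorbance above the 1% DMSO vehicle.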

For another data set, the target named is Cytochrome P450 3A4 (Homo sapiens, UniProt P08684). Kind of data set: Inhibition of CYP3A4 in human liver microsomes using midazolam as substrate after 5 mins in presence of NADPH by LC-MS/MS analysis. In kind it is ADME.
Sequence of Cytochrome P450 3A4 (P08684 whole entry): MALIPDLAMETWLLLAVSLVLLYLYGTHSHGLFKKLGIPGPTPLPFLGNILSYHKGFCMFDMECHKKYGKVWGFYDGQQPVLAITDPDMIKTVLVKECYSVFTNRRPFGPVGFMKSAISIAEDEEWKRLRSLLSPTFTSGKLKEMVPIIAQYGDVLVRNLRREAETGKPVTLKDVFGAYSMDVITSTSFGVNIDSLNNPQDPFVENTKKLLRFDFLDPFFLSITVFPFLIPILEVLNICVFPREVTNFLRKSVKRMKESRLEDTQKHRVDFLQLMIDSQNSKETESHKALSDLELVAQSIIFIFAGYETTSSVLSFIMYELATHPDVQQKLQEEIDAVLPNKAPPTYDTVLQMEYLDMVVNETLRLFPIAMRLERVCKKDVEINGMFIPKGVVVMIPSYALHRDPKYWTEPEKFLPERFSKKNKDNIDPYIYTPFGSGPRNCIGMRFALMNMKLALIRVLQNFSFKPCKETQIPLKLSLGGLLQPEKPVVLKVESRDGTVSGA
Data set [14] deals with Human immunodeficiency virus 1. Nature of the data set: microbe, parasite or virus in culture. The note with it: Human immunodeficiency virus 1, pCAAN5342 clone A2.
Data set [15] relates to Human immunodeficiency virus 1. Kind of data set: microbe, parasite or virus in culture. The note with it: Human immunodeficiency virus 1, AC10.0, clone 29.
For data set [16], the system named is Human immunodeficiency virus 1. Kind of data set: Antiviral activity against ENV pseudotyped CCR5-tropic HIV1 subtype C 25711-2, clone 4. Type of data set: functional. The note with it: Human immunodeficiency virus 1, subtype C 25711-2, clone 4.
Data set [17] deals with Human immunodeficiency virus 1. Kind of data set: microbe, parasite or virus in culture. As to conditions: Human immunodeficiency virus 1, subtype C QB099.391 M.ENV.B1.
Data set [18] relates to Human immunodeficiency virus 1. Kind of data set: Antiviral activity against ENV pseudotyped CCR5-tropic HIV1 subtype D QD435.100M.ENV.A4. Type of data set: functional. The note with it: Human immunodeficiency virus 1, subtype D QD435.100M.ENV.A4. A digest of the protocol:
as §1

Data set [19] can be described thus: Apparent permeability from basolateral to apical side in human Caco2 cells at 10 uM at pH 7.4 by LC-MS/MS analysis. Type of data set: ADME, cell-based. As to conditions: Caco-2, pH 7.4. The procedure, abridged: (§2)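 Caco-2 cells, passage 40-60, seeded on Transwell inserts at 1 x 10^5 cells/cm2 and grown 20 days in DMEM. Monolayers equilibrated 40 min in HBSS. Donor: compound at 10 µM final, 1% DMSO, in HBSS pH 7.4 with lucifer yellow as integrity marker. Sampled at 120 min, A-B and B-A, in duplicate, by LC-MS/MS. Papp = (dQ/dt)/(C0 × A); efflux ratio = Papp(B-A)/Papp(A-B).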
In general terms: Caco-2 monolayers are a common model of the intestinal barrier.

Data set [20] has as its system Human immunodeficiency virus 1. Nature of the data set: Antiviral activity against ENV pseudotyped CCR5-tropic HIV1 subtype D QD435.100M.ENV.E1. In kind it is functional. The note with it: Human immunodeficiency virus 1, subtype D QD435.100M.ENV.E1.
Another data set has as its system MT2. Nature of the data set: Cytotoxicity against human MT2 cells incubated for 4 days by XTT assay. In kind it is cell-based. As to conditions: mt2, 96 h, 96 h. The procedure, abridged:
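Run alongside the MT-2 multicycle infection assay. Compound at graded concentrations mixed with an equal volume of MT-2 cells (10^5 cells/ml). Medium replaced next day and culture continued four days.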

For data set [21], the system named is Human immunodeficiency virus 1. Kind of data set: microbe, parasite or virus in culture. As to conditions: Human immunodeficiency virus 1, subtype A2/D QG393.60M.ENV.B8.
The nature of data set [22]: Intrinsic clearance in human liver microsomes assessed per mg protein in presence of NADPH by LC-MS/MS analysis. Type of data set: ADME, microsome. As to conditions: read-out: CLH.
The nature of data set [23]: Apparent permeability from apical to basolateral side in human Caco2 cells at 10 uM at pH 7.4 by LC-MS/MS analysis. In kind it is ADME, cell-based. The note with it: Caco-2, pH 7.4. The procedure, abridged:
as §2

Data set [24] relates to Vesicular stomatitis virus. Kind of data set: Antiviral activity against G-glycoprotein expressing VSV. In kind it is functional. The procedure, abridged: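 VSV-G pseudovirus made in HEK293T cells from pVPack-VSV-G, MLV gag-pol pVPack-GP and pFB-luc plasmids. Virus was preincubated 30 min with graded compound concentrations, then added to U87-CD4-CXCR4 cells (1 x 10^4/well, plated overnight).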

Data set [25] deals with Human immunodeficiency virus 1. Nature of the data set: Antiviral activity against ENV pseudotyped CCR5-tropic HIV1 subtype D QA013.70I.ENV.M12. As to conditions: Human immunodeficiency virus 1, subtype D QA013.70I.ENV.M12. Type of data set: functional. A digest of the protocol:
as §1

A short description of data set [26]: Inhibition of CYP1A in human liver microsomes using ethoxyresorufin as substrate after 5 mins in presence of NADPH by LC-MS/MS analysis.
The nature of data set [27]: Cytotoxicity against human TZM-bl cells incubated for 3 days by XTT assay. The note with it: TZM-bl cells. In kind it is cell-based. A digest of the protocol:
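TZM-bl cells, 1 x 10^4/well, cultured overnight at 37 °C. Compounds added at graded concentrations for three days.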

Data set [28] can be described thus: Inhibition of HIV1 reverse transcriptase by colorimetric assay. Details: species or system Human immunodeficiency virus 1. A digest of the protocol:
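HIV-1 reverse transcriptase activity measured with a commercial colorimetric reverse transcriptase kit, following the maker's instructions.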

Data set [29] deals with Human immunodeficiency virus 1. Nature of the data set: microbe, parasite or virus in culture. As to conditions: Human immunodeficiency virus 1, subtype D/A BF535.W6M.ENV.A1.
A short description of data set [30]: Inhibition of HIV1 HXB2 gp120-mediated cell to cell fusion using human MAGI-CCR5 cells as indicator cells and Env/Tat-expressing HL2/3 cells as effector cells preincubated with MAGI-CCR5 cells for 1 hr followed by HL2/3 cells addition by beta-galactosidase reporter gene assay. The note with it: Human immunodeficiency virus 1, HXB2.

Sequence of Cytochrome P450 2D6 (P10635 whole entry): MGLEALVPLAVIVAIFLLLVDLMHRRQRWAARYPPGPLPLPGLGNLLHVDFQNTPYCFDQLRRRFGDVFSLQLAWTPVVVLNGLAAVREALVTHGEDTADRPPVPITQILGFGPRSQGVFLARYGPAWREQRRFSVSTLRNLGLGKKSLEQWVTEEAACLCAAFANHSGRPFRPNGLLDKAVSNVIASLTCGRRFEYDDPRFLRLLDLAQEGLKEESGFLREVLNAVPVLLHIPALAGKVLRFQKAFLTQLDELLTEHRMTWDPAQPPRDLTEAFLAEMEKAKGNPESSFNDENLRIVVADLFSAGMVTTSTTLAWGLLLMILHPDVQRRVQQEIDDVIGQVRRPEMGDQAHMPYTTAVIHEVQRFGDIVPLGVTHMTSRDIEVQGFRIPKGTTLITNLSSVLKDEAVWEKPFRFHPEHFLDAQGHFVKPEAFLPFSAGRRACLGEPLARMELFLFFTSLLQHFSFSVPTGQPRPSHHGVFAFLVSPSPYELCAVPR
Sequence of Voltage-gated inwardly rectifying potassium channel KCNH2 (Q12809 whole entry): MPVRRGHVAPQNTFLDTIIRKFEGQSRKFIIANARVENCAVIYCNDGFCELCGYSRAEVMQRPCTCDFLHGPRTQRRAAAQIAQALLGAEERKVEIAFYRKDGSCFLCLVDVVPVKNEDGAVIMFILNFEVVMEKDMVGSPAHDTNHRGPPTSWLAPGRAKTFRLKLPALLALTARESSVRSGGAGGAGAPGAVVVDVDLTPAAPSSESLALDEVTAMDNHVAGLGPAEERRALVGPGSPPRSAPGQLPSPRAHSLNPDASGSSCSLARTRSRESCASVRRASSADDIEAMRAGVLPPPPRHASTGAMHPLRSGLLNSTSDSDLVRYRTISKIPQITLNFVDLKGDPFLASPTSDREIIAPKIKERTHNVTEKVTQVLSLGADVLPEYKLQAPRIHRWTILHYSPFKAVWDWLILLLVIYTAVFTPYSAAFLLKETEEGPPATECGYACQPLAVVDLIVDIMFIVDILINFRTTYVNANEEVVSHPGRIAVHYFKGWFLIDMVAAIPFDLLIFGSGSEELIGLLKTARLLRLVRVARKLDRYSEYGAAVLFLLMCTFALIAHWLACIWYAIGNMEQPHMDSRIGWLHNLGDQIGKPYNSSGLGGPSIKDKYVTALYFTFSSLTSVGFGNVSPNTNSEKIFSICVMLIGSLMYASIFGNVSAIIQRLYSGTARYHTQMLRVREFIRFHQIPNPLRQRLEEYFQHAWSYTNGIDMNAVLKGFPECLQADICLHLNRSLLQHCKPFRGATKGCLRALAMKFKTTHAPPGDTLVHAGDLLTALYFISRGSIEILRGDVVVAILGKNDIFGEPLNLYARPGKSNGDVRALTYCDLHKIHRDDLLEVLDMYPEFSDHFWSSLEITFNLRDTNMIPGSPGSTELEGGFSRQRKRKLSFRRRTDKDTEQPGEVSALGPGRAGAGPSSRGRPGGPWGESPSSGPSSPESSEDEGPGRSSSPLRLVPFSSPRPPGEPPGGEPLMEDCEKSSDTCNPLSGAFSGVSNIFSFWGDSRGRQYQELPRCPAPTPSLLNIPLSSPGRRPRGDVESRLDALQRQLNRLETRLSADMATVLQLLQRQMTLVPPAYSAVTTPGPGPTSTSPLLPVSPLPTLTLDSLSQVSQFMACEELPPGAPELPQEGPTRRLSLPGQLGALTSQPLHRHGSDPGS
Sequence of Cytochrome P450 2C9 (P11712 whole entry): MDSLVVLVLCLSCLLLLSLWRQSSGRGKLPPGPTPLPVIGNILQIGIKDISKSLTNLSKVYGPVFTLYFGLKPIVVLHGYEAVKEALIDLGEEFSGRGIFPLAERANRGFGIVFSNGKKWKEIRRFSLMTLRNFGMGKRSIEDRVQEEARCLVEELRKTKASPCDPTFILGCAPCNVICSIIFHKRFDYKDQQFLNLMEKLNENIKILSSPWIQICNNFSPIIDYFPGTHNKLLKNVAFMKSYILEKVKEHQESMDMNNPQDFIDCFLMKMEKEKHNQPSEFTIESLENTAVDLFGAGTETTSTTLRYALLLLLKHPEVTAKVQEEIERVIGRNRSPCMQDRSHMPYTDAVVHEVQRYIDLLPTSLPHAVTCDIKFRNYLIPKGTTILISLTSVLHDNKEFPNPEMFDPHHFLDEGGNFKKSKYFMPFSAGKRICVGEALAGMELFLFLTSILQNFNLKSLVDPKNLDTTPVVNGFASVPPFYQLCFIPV

Consider `Cc1cn([C@H]2C[C@H](N=[N+]=[N-])[C@@H](CO)O2)c(=O)[nH]c1=O` [ZIDOVUDINE], for which the “inhibition (INH)” value in [1] is reported as 50%.

The term IC50 denotes the midpoint of a concentration-inhibition curve. One may read the fraction unbound as the share of the substance not bound to proteins or other matrix. Low readings indicate little free substance, high ones much free substance. The kinetic solubility is the concentration staying in solution when a stock, usually in DMSO, is diluted into the medium. For orientation: Papp B→A means how fast a substance crosses the layer from the basolateral side. In general, CC50 refers to the concentration at which the toxic effect on the cells reaches its halfway point. Low readings indicate greater toxicity to the cells, high ones lower toxicity to the cells. One may read the Papp A→B as how fast a substance crosses the layer from the apical side. For `NCC(NC(=O)c1ccc(-c2cc(F)c(Cl)c(F)c2)[nH]1)c1ncc(CO)s1` (stereo in doubt), the 50% inhibitory concentration (IC50) in data set [2] was 330 nM; at Cytochrome P450 2C9, above 25000 nM; in [4], 310 nM; at Cytochrome P450 2D6 it was above 25000 nM; in [6] it was 14100 nM; at Cytochrome P450 2C19, above 25000 nM. The IC50 came to 510 nM in data set [7]; 650 nM in data set [8]; 500 nM in [9]; 320 nM in data set [10]; 600 nM in data set [11]; 310 nM in [12]. Also, the IC50 was above 25000 nM on Cytochrome P450 3A4; 600 nM in [14]; 500 nM in [15]; 520 nM in [16]; 510 nM in [17]; 320 nM in data set [18]. Besides, the IC50 was 500 nM in [20]; 270 nM in [21]; 26000 nM in data set [24]; 500 nM in data set [25]; above 25000 nM in data set [26]; 8400 nM in data set [28]. Also, the IC50 in data set [29] was 940 nM; in data set [30], 13300 nM. Moreover, the remaining at […] in data set [3] was 97.4%. In addition, the fraction unbound at 5 µM in data set [5] stood at 0.1. The compound also returned a kinetic solubility at 2 h in data set [13] of 65 µM (≈ 26.8 µg/mL). The basolateral-to-apical permeability (Papp B→A) at 10 µM in data set [19] was 17.2 ×10⁻⁶ cm/s. Further, the midpoint of cytotoxicity in the data set on MT2, the CC50, lay at 37000 nM. Besides, the microsomal CLint in data set [22] was below 10 µL/min/mg. In addition, the Papp A→B at 10 µM in [23] was 1.17 ×10⁻⁶ cm/s. The CC50 at 72 h in [27] was 39500 nM.
